Compound activity deposited in PubChem BioAssay by several laboratories.
Rad51 HR inh – Rad51 (human) homologous recombination inhibition; inhibition, % at 10 µM; 0.085% of 200,000 active; hRad51 DNA strand exchange, fluorescence dequenching; Q06609;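 active = inhibition above 40% at the single screening dose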
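material = hRad51 filaments on single-stranded DNA | timing = filaments 15 min 37 °C, then compound 30 min | signal = FRET fluorescence dequenching, excitation 485 nm, emission 520 nm | benchmarks = control wells and blank wells on each plate | evaluation = percent inhibition relative to plate controls and blanks | compound = 10 µM final, single point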
KCC2 mod – modulates chloride dependent transport by human KCC2; 2.2% of 190,000 active; B-score of Tl+ flux slope (higher = more flux/activation; lower = inhibition) at 10 µM; KCC2 cells, thallium flux FluoZin-2 fluorescence; Q9H2X9;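 active = thallium flux slope and its plate-corrected score both differing from the plate sample mean at a set confidence after two filtering rounds, in either direction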;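 note: slope of fluorescence scaled to starting intensity during 10 to 20 s after thallium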
Target sequence (Q9H2X9 whole entry, looked up): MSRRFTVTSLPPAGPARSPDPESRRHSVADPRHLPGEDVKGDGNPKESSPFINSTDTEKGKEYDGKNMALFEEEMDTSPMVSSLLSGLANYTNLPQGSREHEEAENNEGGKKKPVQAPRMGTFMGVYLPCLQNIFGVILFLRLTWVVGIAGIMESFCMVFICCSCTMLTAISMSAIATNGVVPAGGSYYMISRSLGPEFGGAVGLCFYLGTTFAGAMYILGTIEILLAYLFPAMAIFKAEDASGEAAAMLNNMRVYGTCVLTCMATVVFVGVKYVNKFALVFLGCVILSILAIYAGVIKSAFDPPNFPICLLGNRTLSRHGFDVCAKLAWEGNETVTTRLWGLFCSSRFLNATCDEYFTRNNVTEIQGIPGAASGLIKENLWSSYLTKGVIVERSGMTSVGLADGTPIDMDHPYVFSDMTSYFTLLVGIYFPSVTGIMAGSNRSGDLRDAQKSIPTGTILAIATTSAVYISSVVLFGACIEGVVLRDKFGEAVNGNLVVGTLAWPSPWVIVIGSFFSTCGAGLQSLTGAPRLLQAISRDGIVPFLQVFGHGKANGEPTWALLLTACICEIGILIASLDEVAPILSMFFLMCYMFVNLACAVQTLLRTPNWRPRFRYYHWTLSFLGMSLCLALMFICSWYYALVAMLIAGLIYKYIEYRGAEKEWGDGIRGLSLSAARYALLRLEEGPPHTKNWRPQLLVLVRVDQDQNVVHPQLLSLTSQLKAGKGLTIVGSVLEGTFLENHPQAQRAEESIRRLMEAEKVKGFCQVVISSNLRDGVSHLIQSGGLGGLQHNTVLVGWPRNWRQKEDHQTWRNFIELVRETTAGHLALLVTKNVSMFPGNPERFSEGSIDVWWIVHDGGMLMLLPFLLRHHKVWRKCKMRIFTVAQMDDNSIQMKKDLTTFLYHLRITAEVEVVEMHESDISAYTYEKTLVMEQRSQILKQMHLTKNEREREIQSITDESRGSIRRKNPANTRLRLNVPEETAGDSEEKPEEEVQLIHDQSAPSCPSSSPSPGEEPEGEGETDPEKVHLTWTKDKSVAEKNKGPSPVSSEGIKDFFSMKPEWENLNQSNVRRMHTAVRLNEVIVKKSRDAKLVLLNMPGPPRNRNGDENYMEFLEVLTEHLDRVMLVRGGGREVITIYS
ROMK primary – human ROMK K+ channel modulation, primary screen | P48048 | 2% of 130,000 active | Tet-inducible ROMK, thallium flux fluorescence; actives lie on both sides | B-score at 10 µM;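 active = signal ratio slope over the read window, or its plate-corrected B-score, at least 3 SD from the plate mean, either direction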;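 note: B-score of the F/F0 ratio slope over 7 to 12 s after thallium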
PKD1 kinase inh – inhibitors of human PKD1 kinase | Q15139 | PKD1 kinase fluorescence polarization assay | inhibition, % (test concentration not listed) | 0.056% of 200,000 active | AID 797; in the data active = inhibition above about 50%
KCC2 secondary – KCC2 (human) modulation, secondary assay. shares compounds with KCC2 mod. HEK293-KCC2, thallium flux, FluoZin2 fluorescence; hits give high values. normalised thallium flux (F/F0 slope) at 10 µM. 15% of 3,700 active. AID 1713;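 active = thallium flux slope above the same plate's solvent-only control mean plus 3 SD; inconclusive = the two replicate wells disagree; inactive = no significant difference from solvent-only control wells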
KCC2 bumet counter – thallium flux despite bumetanide block in KCC2 cells, secondary assay 3. normalized thallium flux at 10 µM. HEK293-KCC2 + bumetanide/ouabain, thallium flux FluoZin2; hits give high values. shares compounds with KCC2 mod. 49% of 3,700 active;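 active = thallium entry rate above the same plate's blocked-transporter control wells by more than 3 SD; inconclusive = the two repeat wells disagree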;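 note: raw slope of fluorescence over initial fluorescence between 10 and 20 s after thallium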
KCC2 secondary2 – confirmation of human KCC2 transport modulators; shares compounds with KCC2 mod; HEK293-KCC2, thallium flux FluoZin2 fluorescence; actives lie on both sides; F/F0 rise rate, 10–20 s post-thallium; normalized thallium flux at 10 µM; 23% of 3,700 active;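 active = thallium flux slope more than 3 SD above or below the plate's solvent-only control mean, mostly below; inconclusive = the two repeat wells disagreed; inactive = no significant shift from solvent-only controls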
HEK293 Tl flux – counter-screen for KCC2 modulators: effect in parental HEK293 cells | 46% of 3,700 active | AID 1716 | thallium flux FluoZin2, ouabain; baseline-ratio fluorescence slope, 10–20 s after thallium | shares compounds with KCC2 mod | thallium flux rate (normalised fluorescence) at 10 µM;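 active = thallium flux rate significantly above the same plate's solvent-only control wells, beyond their mean plus 3 SD; inconclusive = the two replicate wells gave conflicting results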
KCC2 ouabain – modulates human KCC2 on retest with ouabain. HEK293-KCC2, thallium flux FluoZin2 fluorescence; bidirectional: low = inhibitor, high = activator. 48% of 3,700 active. shares compounds with KCC2 mod. raw Tl+ flux slope (below DMSO = inhibition, above = activation) at 10 µM;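 active = thallium flux slope beyond 3 SD from same-plate DMSO control mean in most replicates, usually higher, sometimes lower; inconclusive = repeat tests gave conflicting results; inactive = no significant difference from controls in most replicates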;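 note: slope of initial-normalized fluorescence between seconds 10 and 20 after thallium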
HEK293 Tl flux2 – parental HEK flux effect, counter-screen 2. 33% of 3,700 active. shares compounds with KCC2 mod. thallium flux slope at 10 µM. HEK293 parental, thallium flux FluoZin-2 fluorescence slope;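 active = thallium flux slope above the same plate's solvent-control mean plus 3 SD in both duplicate wells; inconclusive = duplicate wells that disagreed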;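 note: run without ouabain in cells lacking the KCC2 cotransporter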
Hits are given with their value; i = inactive; ? = inconclusive; nt = no result given. Most compounds without a hit are left out; they make up all but 3% or so of the library.

SMILES | Rad51 HR inh | KCC2 mod | ROMK primary | PKD1 kinase inh | KCC2 secondary | KCC2 bumet counter | KCC2 secondary2 | HEK293 Tl flux | KCC2 ouabain | HEK293 Tl flux2
CCOc1cc(C)c(S(=O)(=O)Nc2ccc3cn[nH]c3c2)cc1C | i | nt | nt | i | nt | nt | nt | nt | nt | nt
CC(=O)N/N=C/c1cc(C)n(-c2ccc(Br)cc2)c1C | i | i | nt | i | nt | nt | nt | nt | nt | nt
O=C(C1CCCN(S(=O)(=O)c2cccc3nonc23)C1)N1CCC(Cc2ccccc2)CC1 (stereo not drawn) | i | nt | i | i | i | ? | 0.024 | i | ? | i
Cc1ccc(NC(=S)NC(NC(=O)c2ccco2)C(Cl)(Cl)Cl)cc1 (stereo not drawn) | i | 8.16 | i | i | i | i | i | i | i | i
CN(C)S(=O)(=O)c1cccc(NC(=O)c2cc3c(cc2Cl)N2CCCCCC2=NS3(=O)=O)c1 | i | -4.51 | i | i | i | i | 0.0226 | i | 0.0137 | i
Cc1ccc(/C=N/n2c(-c3ccncc3)n[nH]c2=S)o1 | i | i | i | i | nt | nt | nt | nt | nt | nt
COc1ccc(S(=O)(=O)NC(C)C)cc1C(=O)N1CCOCC1 | i | i | i | i | nt | nt | nt | nt | nt | nt
O=P(c1ccccc1)(c1ccccc1)c1nc(-c2ccc(Cl)cc2)oc1N1CCOCC1 | i | i | i | i | nt | nt | nt | nt | nt | nt
Oc1c(N=NC(=S)Nc2ccccc2F)c2ccccc2n1Cc1ccc(F)cc1 | i | 8.29 | i | i | i | 0.0297 | i | 0.0128 | i | 0.0144
COc1c(F)c(F)c(C(=O)O)c(Nc2ccc(C)cc2C)c1F | i | i | i | i | nt | nt | nt | nt | nt | nt
CCCCCCCCNC(=O)C(CCC(=O)OCc1ccccc1)NC(C)=O (stereo not drawn) | i | nt | i | i | i | i | 0.0226 | ? | 0.013 | i
CCC(=O)c1ccc(N2CCN(C(=O)Cc3ccccc3)CC2)c(F)c1 | i | i | nt | i | nt | nt | nt | nt | nt | nt
CCCN1CNc2c(c(=O)[nH]c(=S)n2CCc2ccc(OC)c(OC)c2)C1 | i | i | i | i | nt | nt | nt | nt | nt | nt
Cc1scc(C(=O)N/N=C/c2ccc(Cl)s2)c1C | i | 39 | i | i | ? | 0.053 | 0.043 | 0.078 | 0.086 | 0.024
CCCC(c1nnnn1C1CCCCC1)N1CCN(c2ncccn2)CC1 (stereo not drawn) | i | nt | nt | i | nt | nt | nt | nt | nt | nt
Cc1sc(-n2c(C)cc(/C=C3\SC(=S)NC3=O)c2C)c(C#N)c1C | i | 9 | i | i | i | 0.016 | i | 0.016 | ? | ?
CCn1nc([N+](=O)[O-])c(C(C#N)c2nc3ccccc3n2C)c(Cl)c1=O (stereo not drawn) | i | i | i | i | nt | nt | nt | nt | nt | nt
O=C(CN1C(=O)CCC1=O)Nc1cccc(NC(=O)CN2C(=O)CCC2=O)c1 | i | i | i | i | nt | nt | nt | nt | nt | nt
O=C1NC(=S)S/C1=C/c1ccc(Oc2cnccn2)cc1 | i | nt | i | i | 0.012 | 0.038 | i | 0.012 | 0.037 | ?
N#Cc1c(NC(=O)c2cccnc2)sc2c1CCC2 | i | i | i | i | nt | nt | nt | nt | nt | nt
c1ccc(Sc2ncccn2)nc1 | i | i | nt | nt | nt | nt | nt | nt | nt | nt
Cc1cccc(-c2nc(=S)c3c(o2)CCCC3)c1 | nt | 52.5 | nt | i | 0.0151 | 0.0302 | i | 0.0146 | ? | ?
NC(=O)c1sc(-c2ccsc2)cc1NS(=O)(=O)c1ccc(C(F)(F)F)cc1 | i | -5.4 | i | nt | i | i | i | i | 0.012 | i
Cc1sc2nc(SCC(=O)OC(C)C)n(C)c(=O)c2c1C | i | nt | i | i | i | 0.0143 | i | 0.0151 | 0.0258 | 0.018
O=C(CSc1ccc(-c2ccccc2)nn1)c1ccccc1 | i | -4.1 | nt | i | i | ? | 0.022 | i | ? | i
SMILES | Rad51 HR inh | KCC2 mod | ROMK primary | PKD1 kinase inh | KCC2 secondary | KCC2 bumet counter | KCC2 secondary2 | HEK293 Tl flux | KCC2 ouabain | HEK293 Tl flux2
COc1ccc(CN2CN=C(Nc3nc4ccccc4s3)NC2)cc1 | i | -5.4 | nt | i | i | i | i | i | i | i
O=C(c1cc2c(s1)-c1ccccc1S(=O)(=O)C2)N1CCN(Cc2ccccc2)CC1 | nt | i | nt | i | i | i | i | i | ? | i
O=C(NC(=S)N1CCN(c2ccc([N+](=O)[O-])cc2)CC1)c1ccccc1Cl | nt | i | i | i | nt | nt | nt | nt | nt | nt
CCOC(=O)Cc1csc(NC(=O)Nc2ccc(F)cc2)n1 | i | i | nt | nt | nt | nt | nt | nt | nt | nt
CCN(CC)S(=O)(=O)c1cc(OC)c(Cl)cc1OC | nt | i | i | i | nt | nt | nt | nt | nt | nt
COc1ccc(/C=C/C(=O)c2c(O)cc(C)oc2=O)c(OC)c1 | i | nt | nt | i | nt | nt | nt | nt | nt | nt
COc1cccc(/C=C/C(=O)OCC(=O)Nc2cccc(S(=O)(=O)N3CCOCC3)c2)c1OC | nt | i | i | i | nt | nt | nt | nt | nt | nt
O=C(NC(=S)NNC(=O)c1ccccc1O)c1ccco1 | i | 3.5 | nt | i | i | 0.013 | i | ? | ? | i
Cc1cccc(CN2CCN(C(=O)CCl)CC2)c1 | i | i | nt | i | nt | nt | nt | nt | nt | nt
N#Cc1cc(C(=O)c2cc(Cl)ccc2O)cn(-c2ccccc2)c1=O | i | -5 | i | i | i | i | i | i | i | i
CCOC(=O)c1[nH]c(C)c(C(=O)O)c1C | i | i | i | i | nt | nt | nt | nt | nt | nt
COc1ccccc1NC(=O)c1ccccc1-c1nc(-c2ccccc2OC)no1 | i | 4 | i | i | i | i | i | i | i | i
Cc1cc2nc(-c3ccc(SCc4ccc(C(=O)O)cc4)nc3)[nH]c2cc1C | i | -3.99 | nt | i | i | i | i | ? | 0.0135 | i
CC(=O)c1sc(-c2ccccc2)cc1NS(=O)(=O)c1ccccc1 | i | i | nt | nt | nt | nt | nt | nt | nt | nt
Cn1ncc(Cl)c1C(=O)N1CCN(C(=O)c2ccco2)CC1 | i | i | nt | i | nt | nt | nt | nt | nt | nt
COc1ccc2nc(NC(=O)Cn3cnc4ccccc4c3=O)sc2c1 | i | i | nt | nt | nt | nt | nt | nt | nt | nt
Nc1ccc(C(=O)OCC(=O)N2CCc3ccccc3C2)cc1[N+](=O)[O-] | i | -5.9 | i | i | i | i | 0.027 | ? | 0.012 | i
O=C(COC(=O)c1ccc(S(=O)(=O)Nc2ccccc2)cc1)NCCC1=CCCCC1 | i | i | nt | i | nt | nt | nt | nt | nt | nt
Cc1nn(-c2cc(C(F)(F)F)ccc2Cl)c2nc(C(Cl)(Cl)Cl)[nH]c(=O)c12 | nt | 50.3 | nt | nt | i | 0.061 | 0.0483 | 0.0356 | 0.0483 | 0.0343
Cc1cc(=O)[nH]c(SCc2cccc(Br)c2)n1 | i | i | i | i | nt | nt | nt | nt | nt | nt
O=c1cc(-c2ccccc2)nc2cc(-c3ccco3)[nH]n12 | nt | 3.9 | nt | nt | ? | 0.014 | i | 0.011 | ? | i
